# Sampled rows, rich in hits. Any-hit rate of the full collection: about 4.7%.
# Cl transport mod – modulators of human KCC2 chloride dependent transport; KCC2 cells, thallium flux FluoZin-2 fluorescence; B-score of Tl+ flux slope (higher = more flux/activation; lower = inhibition) at 10 µM; AID 1456; 190,000 compounds, 2.2% hits;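 active = thallium flux slope and its plate-corrected score both differing from the plate sample mean at a set confidence after two filtering rounds, in either direction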;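 also: slope of fluorescence scaled to starting intensity during 10 to 20 s after thallium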
# RGS4 pot – RGS4 potentiation or activation. B-score at 10 µM. HEK293 M3R/inducible RGS4, carbachol calcium flux Fluo4; stronger effect = lower value. 310,000 compounds, 0.92% hits;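 active = B-score of the integrated calcium signal more than 4 SD below the library mean, with starting fluorescence not abnormally high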;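 also: negative B-score means reduced calcium response which marks RGS4 activation or potentiation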
#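 Assay system: HEK293 FlpIn-TREx cells, stable M3R, doxycycline-inducible RGS4 / Probe or stimulus: carbachol, ECmax concentration / Times: overnight RGS4 induction, 30 min dye load 37 °C, 20 min compound RT / Signal: kinetic calcium fluorescence imaging with Fluo4-AM dye, 2 µM / Measure: Agonist-evoked peak-minus-minimum fluorescence over baseline, integrated ratio, B score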
# MrgX1 antag – blocks BAM8-22 activation of human MrgX1 receptor; Q96LB2; MRGX1-HEK293 calcium flux, Fluo-4, BAM8-22 antagonism; stronger effect = lower value; B-score at 10 µM; 310,000 compounds, 1.3% hits; AID 588676;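 active = calcium-response B-score plate-corrected more than 3 library SD below zero, starting fluorescence within 5 deviations, no agonist response on first addition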;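 also: peak minus trough fluorescence over baseline after final BAM8-22 challenge near maximal dose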
# Target sequence (Q96LB2 whole entry, looked up): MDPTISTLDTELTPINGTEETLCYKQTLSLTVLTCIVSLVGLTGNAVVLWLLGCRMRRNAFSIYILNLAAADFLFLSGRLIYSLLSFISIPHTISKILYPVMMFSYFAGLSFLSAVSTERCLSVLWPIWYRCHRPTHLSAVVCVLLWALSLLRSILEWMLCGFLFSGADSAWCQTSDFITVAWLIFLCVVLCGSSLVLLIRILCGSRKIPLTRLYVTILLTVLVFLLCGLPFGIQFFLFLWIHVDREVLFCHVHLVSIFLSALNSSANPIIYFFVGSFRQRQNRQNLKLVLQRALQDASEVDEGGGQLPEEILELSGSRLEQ
# MrgX1 PAM – human MrgX1 positive allosteric modulation, primary screen; MrgX1-HEK293, Fluo-4 calcium flux, FDSS; stronger effect = higher value; B-score at 10 µM; 310,000 compounds, 0.63% hits; AID 588675;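 active = plate-corrected calcium response at least 3 library SD above typical, normal starting fluorescence, not activating the receptor alone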;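 also: compound read alongside a low EC10 to EC30 dose of BAM8-22 agonist; peak minus trough fluorescence over baseline measured at the second addition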
# RGS4 block – inhibitors of human RGS4 | 310,000 compounds, 0.45% hits | HEK293 M3R/RGS4 inducible, Fluo-4 calcium flux; stronger effect = higher value; triggered by carbachol at its EC20 | B-score at 10 µM | P49798 | AID 463165;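 active = B-score, a plate-corrected calcium signal, over three deviations above library mean, with baseline fluorescence within five deviations of library mean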;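 also: RGS4 expression induced by doxycycline in cells with stable M3 receptor; B-score is computed from the integrated fluorescence ratio over baseline after carbachol; higher B-score means a larger calcium signal and so more RGS4 inhibition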
# Target sequence (P49798 whole entry, looked up): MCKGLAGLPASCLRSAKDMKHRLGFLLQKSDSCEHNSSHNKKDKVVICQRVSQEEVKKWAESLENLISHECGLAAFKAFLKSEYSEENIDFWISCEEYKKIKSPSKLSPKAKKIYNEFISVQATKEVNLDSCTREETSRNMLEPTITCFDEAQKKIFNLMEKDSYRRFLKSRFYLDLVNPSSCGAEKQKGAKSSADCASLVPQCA
# MrgX1 ag – human MrgX1 receptor agonism, primary screen. Q96LB2. MrgX1-HEK293 cells, Fluo-4 calcium fluorescence, agonist mode; stronger effect = higher value. B-score at 10 µM. 310,000 compounds, 0.44% hits. AID 588627;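 active = calcium response B-score plate-corrected fluorescence ratio at least 3 library SD, with starting fluorescence B-score inside 5 SD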
#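 System – MrgX1-expressing HEK293 cells · Incubation – cells plated overnight, dye loaded 0.5 h 37 °C, 0.5 h room temperature · Technique – kinetic Fluo-4 NW fluorescence of intracellular calcium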
# KCC2 sec1 – confirmation of human KCC2 transport modulators. shares compounds with Cl transport mod. HEK293-KCC2, thallium flux, FluoZin2 fluorescence; stronger effect = higher value. normalised thallium flux (F/F0 slope) at 10 µM. 3,700 compounds, 15% hits;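 active = thallium flux slope above the same plate's solvent-only control mean plus 3 SD; inconclusive = the two replicate wells disagree; inactive = no significant difference from solvent-only control wells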
# KCC2 bumet counter – thallium flux despite bumetanide block in KCC2 cells, secondary assay 3 | shares compounds with Cl transport mod | HEK293-KCC2 + bumetanide/ouabain, thallium flux FluoZin2; stronger effect = higher value | normalized thallium flux at 10 µM | 3,700 compounds, 49% hits | AID 1714;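 active = thallium entry rate above the same plate's blocked-transporter control wells by more than 3 SD; inconclusive = the two repeat wells disagree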;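 also: raw slope of fluorescence over initial fluorescence between 10 and 20 s after thallium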
# KCC2 sec2 – KCC2 (human) modulation, second secondary assay | HEK293-KCC2, thallium flux FluoZin2 fluorescence; actives lie on both sides; F/F0 rise rate, 10–20 s post-thallium | 3,700 compounds, 23% hits | normalized thallium flux at 10 µM | shares compounds with Cl transport mod;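 active = thallium flux slope more than 3 SD above or below the plate's solvent-only control mean, mostly below; inconclusive = the two repeat wells disagreed; inactive = no significant shift from solvent-only controls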;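 also: raw slope with 0.1% DMSO as baseline and bumetanide as block control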
# HEK counter1 – counter-screen for KCC2 modulators: effect in parental HEK293 cells. shares compounds with Cl transport mod. thallium flux FluoZin2, ouabain; baseline-ratio fluorescence slope, 10–20 s after thallium. thallium flux rate (normalised fluorescence) at 10 µM. 3,700 compounds, 46% hits;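 active = thallium flux rate significantly above the same plate's solvent-only control wells, beyond their mean plus 3 SD; inconclusive = the two replicate wells gave conflicting results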
# KCC2 ouabain – KCC2 (human) modulation, ouabain retest; 3,700 compounds, 48% hits; raw Tl+ flux slope (below DMSO = inhibition, above = activation) at 10 µM; AID 1717; HEK293-KCC2, thallium flux FluoZin2 fluorescence; bidirectional: low = inhibitor, high = activator; shares compounds with Cl transport mod;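 active = thallium flux slope beyond 3 SD from same-plate DMSO control mean in most replicates, usually higher, sometimes lower; inconclusive = repeat tests gave conflicting results; inactive = no significant difference from controls in most replicates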;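 also: slope of initial-normalized fluorescence between seconds 10 and 20 after thallium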
# HEK293 Tl flux2 – counter-screen for KCC2 modulators: effect in parental HEK293 cells; thallium flux slope at 10 µM; shares compounds with Cl transport mod; 3,700 compounds, 33% hits; thallium flux FluoZin-2 fluorescence slope;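 active = thallium flux slope above the same plate's solvent-control mean plus 3 SD in both duplicate wells; inconclusive = duplicate wells that disagreed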;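 also: run without ouabain in cells lacking the KCC2 cotransporter; slope of fluorescence scaled to its starting value between 10 and 20 s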
# An asterisk follows results filed as active; i = inactive; ? = inconclusive; / = no result shown.
SMILES,Cl transport mod,RGS4 pot,MrgX1 antag,MrgX1 PAM,RGS4 block,MrgX1 ag,KCC2 sec1,KCC2 bumet counter,KCC2 sec2,HEK counter1,KCC2 ouabain,HEK293 Tl flux2
COc1ccc(Cl)cc1NC(=O)CN(C)C(=O)Cc1ccc2c(c1)CCC2,/,i,i,i,i,i,/,/,/,/,/,/
CN1/C(=C/C(=O)C2CCC2)Sc2ccccc21,-4.6*,i,i,i,i,i,0.0055,0.0043,0.022*,0.0069,0.014*,0.0092
CC(CCc1ccccc1)NCC(O)c1ccc(O)c(C(N)=O)c1 (configuration not stated),0.021,i,i,i,i,i,/,/,/,/,/,/
CCOC(=O)c1sc2nc(Cc3ccc(Cl)cc3)[nH]c(=S)c2c1C,79*,i,i,i,i,i,0.025*,0.12*,0.038*,0.052*,0.076*,0.026*
CCNC(=S)NN=C1CCC(C(C)(C)C)CC1 (configuration not stated),3.3*,i,i,i,i,i,0.0069,0.0066*,0.028,0.0092*,0.02,0.011
Cc1cccc(NC(=S)N2CCCC2)c1,/,i,i,i,i,i,/,/,/,/,/,/
CCSC1=N/C(=C\c2ccc(OC)cc2)C(=O)N1,-0.45,i,i,i,i,i,/,/,/,/,/,/
CN(C)c1ccc(/C=N/NC(=O)CCCO)cc1,0.29,i,i,i,i,i,/,/,/,/,/,/
COc1cccc(/C=C2\SC(=S)N(CCCC(=O)N(CCO)c3ccccc3)C2=O)c1,/,i,i,i,i,i,/,/,/,/,/,/
CCOC(=O)c1cn(CC)c2cc(N3CCSCC3)c(F)cc2c1=O,8*,i,i,i,i,i,0.0065,0.0041,0.032,0.0075,0.019,0.01
NS(=O)(=O)c1ccc(Oc2ccc(S(N)(=O)=O)cc2)cc1,1.2,i,i,i,i,i,/,/,/,/,/,/
NNC(=S)Nc1ccc(C(F)(F)F)cc1Cl,16*,i,i,i,i,i,0.011,0.03*,0.035,0.02*,0.026,0.014*
CN1CCN(C(CNC(=O)C(=O)Nc2ccc3c(c2)OCO3)c2ccc(F)cc2)CC1 (configuration not stated),/,i,i,i,i,i,/,/,/,/,/,/
Fc1ccc(/C=N/NC(=S)Nc2cccnc2)cc1,1.6,i,i,i,i,i,/,/,/,/,/,/
CC(=O)Nc1ccc(SCCC2CCCCN2C)cc1 (configuration not stated),/,i,i,i,i,i,/,/,/,/,/,/
S=c1[nH]nc(COc2ccc(Cl)cc2)n1C1CCCCC1,2.5*,i,i,i,i,i,0.0052,0.015*,0.033,0.012*,?,0.015*
COc1ccc2cc([C@H](C)C(=O)N(C)Cc3ccccc3N3CCCC3)ccc2c1,/,i,i,i,i,i,/,/,/,/,/,/
COc1ccc(C(=O)NC(=S)NCc2ccccc2)cc1,-3*,i,i,i,i,i,0.0071,0.0077*,0.029,0.0085,0.019,0.011
O=C(NCCc1ccccc1)c1oc2ccccc2c1COc1ccccc1,-0.12,i,i,i,i,i,/,/,/,/,/,/
COc1ccc(C2=NN(C(=O)CSc3nc(=O)n4cccc(C)c4n3)C(c3ccc(C)cc3)C2)cc1 (configuration not stated),/,i,i,i,i,i,/,/,/,/,/,/
C/C(Cl)=C\Cn1c(O)c(N=NC(N)=S)c2ccccc21,42*,i,i,i,i,i,?,0.06*,0.062*,0.047*,0.058*,0.045*
O=C(CC(C(=O)N1CCc2ccccc21)n1ccnc1)N1CCc2ccccc2C1 (configuration not stated),-6.2*,i,i,i,i,i,?,0.0049,0.024*,0.0069,?,0.01
O=C(O)CCn1c(SCc2cccc3ccccc23)nc2ccccc21,-8.7*,i,i,i,i,i,?,0.0065,0.022*,0.0066,0.016*,0.0097
C/C(=N/NC(=S)Nc1cccc(C)c1)c1cccc([N+](=O)[O-])c1,30*,i,i,i,i,i,0.0087,0.037*,?,0.037*,0.036*,0.027*
Cc1ccc(NC(=O)NC(=O)CN2C(=O)NC3(CCCCCCC3)C2=O)c(C)c1,-5.5*,i,i,i,i,i,0.0099,0.0074,0.035,0.0047,0.02,0.012
COc1cc(/C=C/c2ccc3c(Br)cc(Br)c(O)c3n2)ccc1O,7.5*,i,i,i,i,i,0.011,0.013*,0.035,0.0091*,0.023,0.01
Cc1c(N2C(=O)/C(=C/c3ccccc3)SC2=S)c(=O)n(-c2ccccc2)n1C,-7.6*,i,i,i,i,i,0.0069,?,0.027*,0.008,0.014*,?
O=c1cc(-c2ccccc2)nc2nc(SCc3ccccc3)[nH]n12,/,i,i,i,i,i,0.009,0.0067,0.029,0.0073,0.015*,0.0099
CN(Cc1ccccc1)C(=O)COC(=O)c1ccc(=O)n(Cc2ccccc2)n1,/,i,i,i,i,i,/,/,/,/,/,/
COc1ccc2oc(-c3ccc(NC(=O)c4ccc(N5CCOCC5)c([N+](=O)[O-])c4)cc3)nc2c1,-0.18,i,i,i,i,i,/,/,/,/,/,/

# Screening results as filed in PubChem.
